System: MS2 coat protein
Test: apparent Kd, MS2 coat protein; higher = weaker binding; RNA-MaP array; FMN 200 µM where present
How it was run: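 On Illumina sequencing-chip clusters, designs were transcribed by stalled E. coli RNA polymerase and titrated with SNAP-549-labelled MS2 coat protein (0.7 or 1.5 nM, doubling to 3 µM), without and then with constant ligand, in 100 mM Tris-HCl pH 7.5, 80 mM KCl, 4 mM MgCl2, BSA, DTT, yeast tRNA and Tween-20. Apparent Kd is the median of filtered per-cluster curve fits to green signal normalised to red-channel RNA signal and control-cluster median Fmax.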

[1] = designed as: OFF switch for flavin mononucleotide, no ligand
[2] = ligand present: flavin mononucleotide, designed as: OFF switch for flavin mononucleotide
[3] = designed as: ON switch for flavin mononucleotide, no ligand
[4] = ligand present: flavin mononucleotide, designed as: ON switch for flavin mononucleotide

Sequence | apparent Kd [1] [nM] | apparent Kd [2] [nM] | apparent Kd [3] [nM] | apparent Kd [4] [nM]
CCAUGGCUGUGAGGAUAUGUCUGACAAAGUCAGACAGAAGGCACAUGAGGAUCACCCAUGUGAGGAAAACCACAUUUGCCAUGG | 5.81 | 6.29 | – | –
UCAUGGUAGCAGGAUAUGCUUGUUUUUUUUUUUGCAGAAGGGCUUACAUGAGGAUCACCCAUGUGAGAGGUCUA | 14.5 | 21.6 | – | –
AAGUUCUGUGAGAAGGCGCCCUUUGCGGUUGGGCGAGGAUAUCACAUGAGGAUCACCCAUGUCGGUGCAUCAGACAGCGUAUUU | 810 | 156 | – | –
UUUCCGCGAGGAUAUGCGGGUUGUGCUUUUCAUUUUUUAUAACAUGAGGAUCACCCAUGUAGAAGGUGCUUCUG | 78.7 | 71.6 | – | –
UUGUAGUACGUAGGAUAUCAUUGAGGGUCACCCUGAGAAGGACGUGAGGACAUGAGGAUCACCCAUGUGGAUCACCCAUGUCAU | 282 | 549 | – | –
UACAGACAUGAGGAUCACCCAUGUGAGGAUAUCGAUAACAAUAAAAUAAUAUAAACAACGAGAAGGCACAGCAU | 57.4 | 73 | – | –
AGUUAAUAUCGAGGAUAUGUCUAGACACAUGAGGAUCACCCAUGUAUGUGUAUAGAAGGCGAAAUUAAAAGCAUGUUACAUGCA | – | – | 31.1 | 19.5
UUUUACAUAGGAUAUAGUUUGUUGUACAUGAGGAUCACCCAUGUUGUUGGUUGUGCUGUUCUAGAAGGAUGUUUCU | 44.4 | 33.8 | – | –
UCGGCGCGAGGAUAUGCGGUUUGUGCUUUGGGCCCUGGCGUACAUGAGGAUCACCCAUGUAGAAGGCGUGUUGC | 21.3 | 21.3 | – | –
CUGAGGUAAGGAUAUAGGAGAGAAGAUAAGGUAUGAGAGUUCUAGAAGGUACAUGAGGAUCACCCAUGUUAGGG | 477 | 235 | – | –
CGAGUGUAAGGAUAUUCGGCGCCAGGGAACGACCUGGCGUAGAAGAAGGUACAUGAGGAUCACCCAUGUGGUUA | 178 | 18.6 | – | –
AACGAAGAGGAGAAGGGUGAUGGGUCCUCAUGACCCGGAGGGCCGCGGCACAGGAUAUCCAUGUCACAUGAGGAUCACCCAUGU | – | – | 123 | 18.5
GCCCUAAGGCGGGCCGACCAUACAUGAGGAUCACCCAUGUCGAGAAGGUGCUCACGGGUGGGUGGCAAGGAUAUCGGGUCGGAU | – | – | 77.1 | 41.4
AAUAGAAAGAUUAAUAUGAUUACAUGAGGAUCACCCAUGUAUAAGGAUAUCGACGUCAAUGACGUCGAGAAGGUAUACAUAAUA | 15.7 | 34 | – | –
GGAUCUUGGGUCAGGAUAUGCUGAUAUUUUUGUCAGCAGAAGGGACAUGAGGAUCACCCAUGUGCUUGGUUUUG | 11.2 | 21.8 | – | –
AUCCGACAUGAGGAUCACCCAUGUCAGGAUAUGGACUGACAUCGAAAGGAUGGAAGAACCAGAAGGGACUGGGC | 28.2 | 48.5 | – | –
AAACUGCCACAUGAGGAUCACCCAUGUAAAUAAAGUAUUUGGAGAAGGGCGAUAGCAAAGCUAUCGCAGGAUAUCCUCAGGCAG | – | – | 801 | 87.9
CAAAACAUCUCCGUGUUUGUCGAACAUGAGGAUCACCCAUGUAGAAGGCAUCGCGCGACGCAGGAUGAGGAUAUACGCUGGAUG | 6.43 | 11 | – | –
UAGAGAGGAAGCGAGGAUAUCGUGUGAGGAACAUGAGGAUCACCCAUGUGUGAUGUUGAGAGAGACGAGAAGGCGCAGGAAAUUA | – | – | 205 | 72.6

Sequence | apparent Kd [1] [nM] | apparent Kd [2] [nM] | apparent Kd [3] [nM] | apparent Kd [4] [nM]
GAGCGAAAGCUCAAUGUCGAUAGCAGAAGGACAUGAAAACAUGAAAACACAUGAGGAUCACCCAUGUAGGAUAUGCUAUCGACU | 9.43 | 84.8 | – | –
AAUGGCGUGAUAACGCUAAUUACAACAUGAGGAUCACCCAUGUAGGAUAUCCUACCGAAAUGGUAGGAGAAGGACAAGCAAUGA | 30.4 | 23.5 | – | –
GGGAGACAUGAGGAUCACCCAUGUGAAAACGUGUGAGGAUAUCAAUGGAAACCAUACUGUUGAGAAGGCACUUGUC | – | – | 118 | 41.2
AAUAAACAUGAGGAUCACCCAUGUGGUGGCCCAUGAGGAUAUCCGUACGCAAUGCGCACAGGAGAAGGCAUAGCCA | – | – | 33.9 | 90.8
AAAACACAUGAGGAUCACCCAUGUAUCUGGACCAUAGGAUAUCCGCACCCACUAGGGCGUGGAGAAGGGUGAGCCC | – | – | 170 | 194
AACGUUCGAGGAUAUGUGGCGCUGCACAUGAGGAUCACCCAUGUGAGGACUUGCAGCAUCACAGAAGGUGACCUGC | 94 | 84.6 | – | –
GAGCGCUGUCAAGGAUAUCCGAAAAGAAAAUAAGGAGAAGGUGACAUGAGGAUCACCCAUGUGCACUGGGUGGACGCGCGCUCC | 459 | 256 | – | –
GUGAGGUCAGGAUAUGCAUGGCGGGACUUGCGUCGUGGCGUGCAGAAGGGACAUGAGGAUCACCCAUGUGGAGC | 81.6 | 194 | – | –
GAGUCUCUAUUAGAACCGAUACGAACAUGAGGAUCACCCAUGUAGGAUAUGCUAAAAGUUGUGUUGCAGAAGGACAUUUAAAGC | 10.6 | 9.89 | – | –
GUGUAGGUAGGAUAUACAUGAGGAUCACCCAUGUGAAUAAGAUAGAAUAAGAUAAAGUGUAGAAGGACUAGUGU | 37 | 28.8 | – | –
CGGUGCUGAGGAUAUACAUGAGGAUCACCCAUGUGUGCCAGCUAGAAGACUGGCACUUGUAGAAGGCAGUACUG | 11.4 | 20.5 | – | –
UCUUGUGUUGAGGAUAUGCGCCGGCUCGCUGGCGCAGAAGGCGGCACAUGAGGAUCACCCAUGUCAGUUCGCGU | 326 | 78 | – | –
AUUAUUUAAGUCAGGAUAUCGUAUUUAUUUAAAUACGAGAAGGGACAUGAGGAUCACCCAUGUAAUAAAUUUUU | 16.9 | 22.9 | – | –
AAAUGCCUGUCGAUGCUCGACAUGAGGAUCACCCAUGUACAGCAGGAUAUGCAGAACAACCUCGUGCAGAAGGGCUGUACCAAU | 54.3 | 157 | – | –
UAUUUAUAAUAUUUUAACAUGAGGAUCACCCAUGUCGCUAGACAGGAUAUAUUUUAUUUUUUUAAGUAGAAGGGUCAUAUAUUU | – | – | 84 | 103
CCUCCACAUGAGGAUCACCCAUGUCAGGAUAUCGUGUGUGCGUUUUCGGUCUUUCGUGCGAGAAGGGACGUCUG | 68.7 | 62.9 | – | –
AAUUAACAUGAGGAUCACCCAUGUGAGGAUAUGAUAUUACUUGGACAGCUAUGAUCAAUCAGAAGGCACAUCUU | 22.3 | 28.5 | – | –
GUGCGAGCCACAGGAUAUCUACAAAUUUACUGUAGAGAAGGGUGACCUCGUGCACCACAUGAGGAUCACCCAUGUAACUAGGCG | – | – | 26.3 | 53
GAGAGAGGAUGAGGAUAUGCAGUAAUAAUGAUAGCAGAAGGCAUAGACAUGAGGAUCACCCAUGUGGGAAUAAUCCAGAGAGAG | – | – | 188 | 272

Sequence | apparent Kd [1] [nM] | apparent Kd [2] [nM] | apparent Kd [3] [nM] | apparent Kd [4] [nM]
CUCAGCUCGUGAGGAUAUACAACACUGCUUCGGCAGUGUAUUAAGAUCACAUGAGGAUCACCCAUGUAGAAGGCACGAGCUGAU | 14.3 | 246 | – | –
AUGUAGCUAGGAUAUACAUAGAUACAGAUUCAUGUAGAACUACAUGAGGAUCACCCAUGUAGAAGGAGCUAAAA | 28.7 | 50.4 | – | –
UUAUACUGAGAGAAGGUUCAAACUACAUAUUGCAUACAUGAGGAUCACCCAUGUUGGUGAAUAAGAAAGGAUAUUUUACUGUAU | 39.2 | 27.9 | – | –
AAAAAACAUGAGGAUCACCCAUGUAAGGAUAUCGUGCAGAAAAAAAAAAAAAACUGCACGAGAAGGUACAAGGA | 74.4 | 108 | – | –
GCGUGAAAUGUAGGAUAUGACACAGGAAACUGGUCAGAAGGACAUGAGGAUCACCCAUGUAAUAAGUUCAAGAAUAACACAUGC | 33.1 | 75.5 | – | –
GCGUAACAUGAGGAUCACCCAUGUACCCGAGAAUUCGGGUGUAGAAGGGUGACCGGUCGUUUGGCACAGGAUAUACACGUUGUG | – | – | 30.1 | 16.8
AUUCUGCUCGCAGGAUAUCAGGAAAUGUUGAUCUUCUGUAUCUCCUACAUGAGGAUCACCCAUGUUGAGAAGGGCGAUGGCAAU | 65.7 | 400 | – | –
GUGCCUAACUAGAAGGCAGCAUGCAAAGCAUUCUGAGGAUAUGGGUUCCGGAAACGGACAUGAGGAUCACCCAUGUGGCACAAA | – | – | 482 | 34.7
GCACAUGGCAUAGGAUAUAGAACUUUACUUUAUAUAGGUAGUUACACUUAACUAGAAGGAUGUUACAUGAGGAUCACCCAUGUU | – | – | 25.4 | 20
GGAUAGGACAUAGGAUAUACGUGCUAGAGAUACUAGCAAAAUUUCCUCACAUGAGGAUCACCCAUGUAGAAGGCUGUCCUAUCG | 6.73 | 24.5 | – | –
GGAUUGAAUGAGGAUAUCGUAUCGGGUACGAUGCGAGAAGGCAUGACAUGAGGAUCACCCAUGUAGUGUGGGUU | 415 | 685 | – | –
GGUACUCAAAGAGUACCAAUACGAACAUGAGGAUCACCCAUGUAGGAUAUGCUCAAAACGGAGUAGCAGAAGGACAUGUGCCUA | 12.7 | 32.2 | – | –
UUAUAAAGUGUGAGGAUAUGCUGGUCGAUAGAUCAGCAGAAGGCACAUGAGGAUCACCCAUGUAAUAUAUUUUA | 52.1 | 222 | – | –
AUCUUGCGAGGAUAUACUUACUUUUUUUUAUUUGGUUGCGAACAUGAGGAUCACCCAUGUAGAAGGUGCAUAAC | 26 | 24.1 | – | –
GUGGUCAGACAUGAGGAUCACCCAUGUGGAAUAAAUAAGGAAUAGGAUAUGGAAUAUAGGAUAUACCAGAAGGGUUGGUUGGUG | – | – | 98.4 | 114
AGGUCAACCACAGGAUAUGGCUAGCAUAGCUAGCCAGAAGGGUGGUCGUAUCCAUGUAAAUACAUGAGGAUCACCCAUGUAUCC | – | – | 283 | 79.1
GAUUAACAUGAGGAUCACCCAUGUGAGGAUAUGGACUGGCUCACUUUUCGAUUCCCGUCUAGAAGGCGCAUCUU | 39.3 | 55.6 | – | –
GAUGAGGUAGGAUAUACGAUAAUAUAGGGUAGAUAUAUAACACAUGAGGAUCACCCAUGUAGAAGGACCAGUAG | 33.5 | 73.4 | – | –
